HIF activator = HIF pathway transcriptional activation | activation, % at 7.5 µM (by protocol) | AID 1910 | actives 0.32% (n = 300,000) | U2OS HRE-luciferase reporter, luminescence; normalized: DMSO 0%, desferrioxamine 100%;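 active = mean activation of at least 10% of the iron chelator positive control signal, with at least half of replicates also reaching 10%; inconclusive = mean and replicate majority disagree about reaching 10%; inactive = mean and most replicates under 10%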
T cruzi inh = T. cruzi replication inhibition; T. cruzi beta-gal in NIH3T3, luminescence, 90 h; inhibition, % (test concentration not listed); actives 1.4% (n = 300,000); AID 1885;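 active = mean inhibition across valid replicates above about 55%, limit read from the data; inconclusive = mean below that limit but half or more replicates reach it; inactive = mean below it, under half of replicates reach it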;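 also: signal also drops with host cell toxicity which is not excluded here; 0% = plate median of DMSO wells and 100% = zero luminescence signal; higher percent means less beta-gal luminescence so fewer parasites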
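Assay system: NIH/3T3 host cells with β-galactosidase reporter T. cruzi; input: 5,000 host fibroblasts per well; compound: single 50 nL compound addition per well in DMSO; timing: ≥90 h infection period, 3 h prior cell attachment; measured by: GalScreen β-gal luminescence, detergent lysis, 60 min; evaluation: percent inhibition of parasite-derived β-gal signal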
CSC inhib = cancer stem cell inhibition. actives 1.1% (n = 300,000). cancer stem cell-like cells viability, luminescence. AID 2717. inhibition, % at 7.5 µM; in the data active = inhibition above about 75%; inconclusive = no clear call, values can overlap the other calls; tested in HMLE shEcad cells
PfHsp90 yeast 2 = growth inhibition of yeast expressing Plasmodium Hsp90; S. cerevisiae expressing PfHsp90, BacTiter-Glo ATP, 48 h; yeast lacking PDR1 and PDR3 efflux regulators; inhibition, % at 9.4 µM; actives 0.32% (n = 310,000); AID 504621;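 active = every replicate shows inhibition above about 80%, whatever the replicate mean, limit read from the data; inconclusive = mean inhibition reaches the set limit but some replicate falls short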;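 also: 0% = DMSO neutral controls and 100% = 20 µM radicicol positive controls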
SKKanGAS inh = SKKanGAS growth inhibition | S. pyogenes SKKanGAS, kanamycin growth, BacTiter-Glo, 6 h | inhibition, % at 7.5 µM | actives 1.3% (n = 300,000) | AID 1662;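 active = mean replicate score, as percent of positive control median, at least 50; inconclusive = mean below 50 but one replicate at or above 50; inactive = mean and every replicate below 50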;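 also: strain carries kanamycin resistance gene driven by streptokinase promoter and grows in 40 µg/ml kanamycin; loss of luminescence reflects streptokinase promoter inhibition or plain growth inhibition; 0% = median of DMSO wells and 100% = positive control at its reference dose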
Beta cell apopt = beta cell apoptosis inhibition; INS-1E cytokine-induced death, ATP luminescence, 48 h; percent of positive-control rescue, neutral wells zero; protection from apoptosis, % (test concentration not listed); actives 0.8% (n = 300,000); AID 435005;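 active = Every replicate reaches about 75%, or at least half do and their mean reaches it too, limit read from the data; inconclusive = At least half of replicates reach the limit but their mean does not; inactive = Under half of replicates reach the limit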;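 also: 0% = cytokine-treated negative control wells and 100% = positive control rescue; higher means more ATP so stronger rescue from cytokine killing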
* hit, by the source's call; ? = inconclusive; . = no result given. Rows were chosen to be rich in hits. Some 3.6% of all compounds tested hit in one or more screens of this group.

SMILES	HIF activator	T cruzi inh	CSC inhib	PfHsp90 yeast 2	SKKanGAS inh	Beta cell apopt
Cn1cc(C(=O)N2CCOCC2)c2ccccc21	-0.1	-3.6	12.5	10.0	-0.9	-4.2
COc1ccc(CN2C(=O)NC(=O)/C(=C/c3ccc([N+](=O)[O-])s3)C2=O)cc1	0.6	17.5	18.2	101.1*	12.8	-3.5
CCCCn1c(=O)c(C(=O)Nc2ccccc2C)c(O)c2ccccc21	-0.2	-10.6	-2.3	-16.6	1.4	45.9
CCN1/C(=C\C=C\C2=[N+](CC)c3ccccc3C2(C)C)C(C)(C)c2ccccc21	-2.9	54.8*	92.7*	13.8	58.4*	118.6*
C=CCn1c(O)c(C(C)=Nc2ccc(N(C)C)cc2)c(=O)[nH]c1=O	0.9	4.1	-6.8	.	-1.2	-3.2
CCOC(=O)c1c(-n2c(C)cc(/C=C3/C(=O)NC(=O)N(CC)C3=O)c2C)sc2c1CCCC2	-2.1	12.8	2.8	-11.3	31.6	-3.1
CC1(C)CN=C(NCc2ccccc2)S1	-1.5	-17.3	-3.3	1.5	-4.0	-2.9
CN(C)[C@@H]1C(=O)C(C(N)=O)=C(O)[C@@]2(O)C(=O)C3=C(O)c4c(O)ccc(Cl)c4[C@@](C)(O)[C@H]3C[C@@H]12	-0.2	-0.2	-3.6	-24.5	108.8*	.
Cc1[nH]c2ccc(OC(F)(F)F)cc2c1CCNCc1ccc(Cl)cc1	-1.7	40.2	104.4*	6.4	16.9	21.2
O=c1[nH]c(=O)n(C2CCCCCC2)c(O)c1C=NC1CCN(Cc2ccccc2)CC1	0.1	65.0*	0.2	17.7	-1.8	2.3
COc1cc(/C=C(/C)[N+](=O)[O-])ccc1OCc1ccccc1Cl	-3.4	61.4*	77.5*	-30.5	.	92.4*
CC1CCCCC1NC(=O)CNC(=S)N1CC2CC(C1)c1cccc(=O)n1C2 (stereo not given)	-0.5	-3.0	-7.6	-4.5	0.2	-13.7
CCOP(=O)(CCP(=O)(OCC)OCC)OCC.C[CH2][Sn]([Cl])([Cl])[CH2]C	.	.	.	-13.3	.	.
O=[N+]([O-])/C=C/c1c(Cl)cccc1Cl	.	.	.	144.8*	.	.
C[C@@H]1O[C@@H](O[C@@H]2C=C3CCC4C(CC[C@]5(C)[C@@H](c6ccc(=O)oc6)CC[C@]45O)[C@@]3(C)CC2)[C@H](O)[C@H](O)[C@H]1O (stereo not given in full)	.	.	100.7*	6.8	.	11.7
CC(C)[C@H]1C(=O)O[C@H](C(C)C)C(=O)N(C)[C@@H](C(C)C)C(=O)O[C@H](C(C)C)C(=O)N(C)[C@@H](C(C)C)C(=O)O[C@H](C(C)C)C(=O)N1C	-0.5	55.2*	-7.3	-1.7	1.2	109.0*
Cc1[nH]c2ccc(OC(F)(F)F)cc2c1CCNCc1cccc([N+](=O)[O-])c1	1.6	?	33.0	-2.7	-2.3	7.2
COc1cccc2c1N=C1CCCC3CN(C(C)=O)CCC123 (stereo not given)	.	.	.	-24.7	.	.
CC1(C)CN=C(Nc2nc3ccccc3s2)S1	3.1	-34.2	4.0	-12.8	61.1*	-1.8
Cc1ccc(C(c2nnnn2Cc2ccccc2)N2CC=C(c3ccc(F)cc3)CC2)cc1 (stereo not given)	0.0	65.5*	24.0	-1.1	0.5	20.5
CCOC(=O)c1c(-n2c(C)cc(C=C3C(=O)NC(=S)NC3=O)c2C)sc2c1CCCC2	-0.4	-13.7	-4.0	108.6*	15.6	-4.1
N#CC(=C(O)c1ccc(S(=O)(=O)N(CCCl)CCCl)cc1)c1nc2ccccc2[nH]1	.	.	.	-9.4	.	.
OC(CNCCc1c[nH]c2ccccc12)c1ccccc1 (stereo not given)	-3.9	-2.1	-5.7	1.8	-1.0	-6.0
CCCCCn1c(=O)c(C(=O)Nc2ccccc2Cl)c(O)c2ccccc21	1.0	-19.3	18.4	4.3	3.9	63.9
COc1ccc(N2C(=O)NC(=O)/C(=C/c3ccc([N+](=O)[O-])s3)C2=O)cc1	1.3	32.3	-13.5	.	14.6	4.5
SMILES	HIF activator	T cruzi inh	CSC inhib	PfHsp90 yeast 2	SKKanGAS inh	Beta cell apopt
O=C(Nc1nc(-c2ccccc2)c(-c2ccccc2)s1)c1ccc(S(=O)(=O)N(CCCl)CCCl)cc1	-0.4	56.2*	10.3	6.3	8.5	6.2
Cc1ccccc1CN1Cc2cnnn2-c2ccccc2C1C#N (stereo not given)	.	.	.	-19.4	.	.
COc1cc(C=C2C(=O)NC(=O)NC2=O)ccc1OCc1ccc([N+](=O)[O-])cc1	.	.	.	6.0	.	.
O=[N+]([O-])c1ccc(NC2CCN(Cc3ccccc3)CC2)c2ccncc12	0.0	60.0*	0.3	5.2	-4.2	-1.7
O=C1NC(=O)N(Cc2ccc(F)cc2)C(=O)/C1=C\c1ccc([N+](=O)[O-])s1	-1.6	22.1	19.0	101.2*	13.5	2.3
CN(C)CC#CCC(O)(c1ccccc1)C1CCCC1 (stereo not given)	-0.1	66.9*	1.1	.	-1.9	-4.2
C[C@H](NC(=O)CCC(=O)N1C[C@H]2C[C@H](C1)c1cccc(=O)n1C2)c1ccccc1	0.1	-0.4	1.1	-10.4	0.9	.
CC(=O)C1CCC2(O)C3CCC4=CC(=O)CCC4(C)C3CCC12C (stereo not given)	.	.	.	22.7	.	.
COc1ccccc1N1C(=O)NC(=O)/C(=C/c2ccc([N+](=O)[O-])s2)C1=O	-0.5	21.7	8.8	.	10.4	7.5
C=C1C(=O)O[C@@H]2C[C@@H](C)[C@@H]3C=CC(=O)[C@@]3(C)[C@@H](O)[C@H]12	-3.5	43.4	51.6	13.8	-1.1	112.3*
CCCCCn1c(=O)c(C(=O)Nc2nc3ccccc3[nH]2)c(O)c2ccccc21	0.1	-33.3	8.5	-5.9	30.9	79.7*
COC(=O)c1nc(-c2ccc3c(n2)C(=O)C(N)=C(OC)C3=O)c(N)c(-c2ccc(OC)c(OC)c2O)c1C	3.6	50.4	112.8*	-14.8	34.5	110.9*
OC(CC#CCN1CCCCCC1)(c1ccccc1)C1CCCC1 (stereo not given)	1.8	23.0	18.1	-36.5	2.0	8.4
C=CCn1c(O)c(C(C)=Nc2ccc(N(CC)CC)cc2)c(=O)[nH]c1=O	2.0	6.3	44.6	-1.8	76.2*	0.7
C=C1C(C)C2C(Cc3ccccc3)NC(=O)C23OC(=O)/C=C/C(O)CCCC(C)C/C=C/C3C1O (stereo not given)	.	.	.	-14.9	.	.
CCCCn1c(O)c(C(CC)=Nc2ccc(OCC)cc2)c(=O)[nH]c1=O	-0.3	7.6	-6.4	9.1	55.1*	2.2
N#CC1=C(N)Oc2c(c(=O)sc3ccccc23)C1c1cccnc1 (stereo not given)	1.9	76.8*	51.4	-4.5	-0.4	24.8
CCN1CCN(Cc2ccc(OC(F)(F)F)cc2)CC1	0.7	40.8	3.5	2.5	4.3	-1.8
CC1C(=O)OC2CCN3CC4OC4(COC(=O)C(C)(O)C1(C)O)C23 (stereo not given)	.	.	.	0.2	.	.
CCCCn1c(O)c(C(CC)=Nc2ccc(OC)cc2OC)c(=O)[nH]c1=O	0.0	15.0	34.2	-21.1	10.0	-3.4
